Results on two compounds are retold here after ChEMBL document CHEMBL4665666, “Discovery and characterization of trypanocidal cysteine protease inhibitors from the 'malaria box'” (Eur J Med Chem, 2019).

Molecules are shown by their SMILES.

As usually defined, the inhibition is the percentage by which the read-out fell short of the control. For orientation: IC50 means the concentration at which inhibition is half-maximal.

For series [1], the target named is Cruzipain (Trypanosoma cruzi) (UniProt P25779). The series can be described thus: Inhibition of recombinant Trypanosoma cruzi cruzain at 5 uM using Z-FR-AMC as substrate and measured at 12 sec interval for 5 mins without preincubation by fluorimetric analysis relative to control. Summed up: (§1)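 Recombinant rhodesain or cruzain (1 nM) in 0.1 M sodium acetate pH 5.5, 0.01% Triton X-100, 1 mM β-mercaptoethanol. Compound at a single concentration, either without or after 10 min enzyme pre-incubation. Inhibition is relative to DMSO, with E-64 as positive control. Done in duplicate (primary screen) or triplicate.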
Chain of Cruzipain (Trypanosoma cruzi) (P25779 123-467 limits assumed): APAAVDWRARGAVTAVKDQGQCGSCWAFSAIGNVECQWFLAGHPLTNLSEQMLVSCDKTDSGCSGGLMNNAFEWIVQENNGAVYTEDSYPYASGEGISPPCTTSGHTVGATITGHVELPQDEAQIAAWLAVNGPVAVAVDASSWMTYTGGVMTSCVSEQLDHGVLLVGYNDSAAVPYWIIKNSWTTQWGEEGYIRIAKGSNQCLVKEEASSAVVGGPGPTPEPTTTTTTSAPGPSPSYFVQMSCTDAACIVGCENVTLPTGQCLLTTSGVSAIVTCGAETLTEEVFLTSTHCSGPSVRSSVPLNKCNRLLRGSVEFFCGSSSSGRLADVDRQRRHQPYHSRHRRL

For series [2] the target is unchanged. The series can be described thus: Inhibition of recombinant Trypanosoma cruzi cruzain at 5 uM using Z-FR-AMC as substrate preincubated for 10 mins followed by substrate addition and measured at 12 sec interval for 5 mins by fluorimetric analysis relative to control. The conditions noted are these: time 15.0 min. The method in brief: as §1
The target in series [3] is Rhodesain (Trypanosoma brucei rhodesiense) (UniProt Q95PM0). Briefly: Inhibition of recombinant Trypanosoma brucei rhodesain expressed in Pichia pastoris at 5 uM using Z-FR-AMC as substrate and measured at 12 sec interval for 5 mins without preincubation by fluorimetric analysis relative to control. The method in brief: as §1
Chain of Rhodesain (Trypanosoma brucei rhodesiense) (Q95PM0 1-450): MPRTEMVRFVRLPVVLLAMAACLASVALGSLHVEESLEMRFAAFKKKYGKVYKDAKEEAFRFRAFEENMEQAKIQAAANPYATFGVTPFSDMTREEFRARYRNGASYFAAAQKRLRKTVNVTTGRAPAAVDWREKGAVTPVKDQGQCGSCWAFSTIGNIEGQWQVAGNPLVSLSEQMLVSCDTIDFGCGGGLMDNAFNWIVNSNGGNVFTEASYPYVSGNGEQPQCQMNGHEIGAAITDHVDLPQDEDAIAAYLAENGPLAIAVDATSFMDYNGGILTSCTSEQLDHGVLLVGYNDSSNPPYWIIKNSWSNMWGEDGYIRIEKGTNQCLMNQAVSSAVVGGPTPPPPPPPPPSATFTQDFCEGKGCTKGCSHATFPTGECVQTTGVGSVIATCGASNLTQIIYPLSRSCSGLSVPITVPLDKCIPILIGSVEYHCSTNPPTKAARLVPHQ
For series [4] the target is unchanged. Briefly: Inhibition of recombinant Trypanosoma brucei rhodesain expressed in Pichia pastoris at 5 uM using Z-FR-AMC as substrate preincubated for 10 mins followed by substrate addition and measured at 12 sec interval for 5 mins by fluorimetric analysis relative to control. The settings on record: time 15.0 min. The method in brief:
as §1

Series [5] has as its target Cruzipain (Trypanosoma cruzi) (UniProt P25779). The series can be described thus: Inhibition of recombinant Trypanosoma cruzi cruzain at 10 uM using Z-FR-AMC as substrate and measured at 12 sec interval for 5 mins without preincubation by fluorimetric analysis relative to control. The method in brief: (§2)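 Recombinant rhodesain or cruzain (1 nM) in 0.1 M sodium acetate pH 5.5, 0.01% Triton X-100, 1 mM β-mercaptoethanol. Compound at a single concentration, either without or after 10 min enzyme pre-incubation. Z-FR-AMC 2.5 µM, read at 340/440 nm every 12 s for 5 min. Inhibition is relative to DMSO, with E-64 as positive control. Done in duplicate (primary screen) or triplicate.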

Series [6] shares this target. Briefly: Inhibition of recombinant Trypanosoma cruzi cruzain at 10 uM using Z-FR-AMC as substrate preincubated for 10 mins followed by substrate addition and measured at 12 sec interval for 5 mins by fluorimetric analysis relative to control. The settings on record: time 15.0 min. Summed up: as §2
For series [7], the target named is Rhodesain (Trypanosoma brucei rhodesiense) (UniProt Q95PM0). The series can be described thus: Inhibition of recombinant Trypanosoma brucei rhodesain expressed in Pichia pastoris at 10 uM using Z-FR-AMC as substrate and measured at 12 sec interval for 5 mins without preincubation by fluorimetric analysis relative to control. The method in brief:
as §2

Series [8] shares this target. The series can be described thus: Inhibition of recombinant Trypanosoma brucei rhodesain expressed in Pichia pastoris at 10 uM using Z-FR-AMC as substrate preincubated for 10 mins followed by substrate addition and measured at 12 sec interval for 5 mins by fluorimetric analysis relative to control. The conditions noted are these: time 15.0 min. The method in brief:
as §2

Series [9] addresses Cruzipain (Trypanosoma cruzi) (UniProt P25779). Briefly: Inhibition of recombinant Trypanosoma cruzi cruzain at 300 uM using Z-FR-AMC as substrate and measured at 12 sec interval for 5 mins without preincubation by fluorimetric analysis relative to control. Summed up: as §2
For series [10], the target named is Rhodesain (Trypanosoma brucei rhodesiense) (UniProt Q95PM0). Briefly: Inhibition of recombinant Trypanosoma brucei rhodesain expressed in Pichia pastoris at 300 uM using Z-FR-AMC as substrate preincubated for 10 mins followed by substrate addition and measured at 12 sec interval for 5 mins by fluorimetric analysis relative to control. The conditions noted are these: time 15.0 min. Summed up:
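Run with no pre-incubation or with 10 min enzyme-compound pre-incubation. Fluorescence read at 340/440 nm. Concentration was set by solubility under assay conditions. Inhibition is against DMSO, with E-64 as positive control; triplicate.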

Series [11] has as its target Cruzipain (Trypanosoma cruzi, UniProt P25779). The series can be described thus: Inhibition of recombinant Trypanosoma cruzi cruzain using Z-FR-AMC as substrate and measured at 12 sec interval for 5 mins without preincubation by fluorimetric analysis. Summed up:
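Cruzain (recombinant, 1 nM) in 0.1 M sodium acetate pH 5.5 with 0.01% Triton X-100 and 1 mM β-mercaptoethanol; Z-FR-AMC 2.5 µM, read at 340/440 nm every 12 s for 5 min, with or without 10 min enzyme–compound pre-incubation. […] For mechanism and Ki, 0.3–20.0 µM substrate and five inhibitor levels were used, with Lineweaver-Burk plots.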

Series [12] addresses Cruzipain (Trypanosoma cruzi) (UniProt P25779). Briefly: Inhibition of recombinant Trypanosoma cruzi cruzain at 100 uM preincubated for 10 mins in presence of 0.1% Triton X-100 relative to control. Summed up: (§3)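 To test detergent sensitivity, cruzain was pre-incubated 10 min at room temperature with compound with no Triton X-100, 0.01% or 0.1% Triton X-100. Cleavage of Z-FR-AMC was then followed at pH 5.5 in acetate buffer. Percent inhibition was compared across detergent levels.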

Series [13] has the same target. The series can be described thus: Inhibition of recombinant Trypanosoma cruzi cruzain at 100 uM preincubated for 10 mins in presence of 0.01% Triton X-100 relative to control. Summed up: as §3
For series [14] the target is unchanged. The series can be described thus: Inhibition of recombinant Trypanosoma cruzi cruzain at 100 uM preincubated for 10 mins in absence of Triton X-100 relative to control. The method in brief: as §3
Series [15] has the same target. Briefly: Inhibition of recombinant Trypanosoma cruzi cruzain at 100 uM preincubated with enzyme for 5 mins followed by substrate addition in absence of BSA relative to control. Summed up:
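For BSA sensitivity, compound was held 5 min with BSA (2 mg/mL in 0.001% Triton X-100), then 5 min with 1 nM cruzain, before substrate was added and activity monitored. Parallel runs omitted BSA under otherwise identical conditions.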

Series [16] deals with T1, cathepsin S (Homo sapiens, UniProt P25774). The series can be described thus: Inhibition of recombinant human cathepsin S expressed in Escherichia coli at 100 uM using Z-VVR-AMC as substrate and measured after 15 mins without preincubation by microplate reader based assay relative to control. The conditions noted are these: probe Z-VVR-AMC. Summed up: (§4)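 Run with or without 5 min compound–enzyme pre-incubation. AMC fluorescence at 380/460 nm over 15 min. Inhibition relative to DMSO (2% final); E64 1 µM as positive control. Two independent experiments, each in triplicate.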
T1 sequence (P25774 whole entry): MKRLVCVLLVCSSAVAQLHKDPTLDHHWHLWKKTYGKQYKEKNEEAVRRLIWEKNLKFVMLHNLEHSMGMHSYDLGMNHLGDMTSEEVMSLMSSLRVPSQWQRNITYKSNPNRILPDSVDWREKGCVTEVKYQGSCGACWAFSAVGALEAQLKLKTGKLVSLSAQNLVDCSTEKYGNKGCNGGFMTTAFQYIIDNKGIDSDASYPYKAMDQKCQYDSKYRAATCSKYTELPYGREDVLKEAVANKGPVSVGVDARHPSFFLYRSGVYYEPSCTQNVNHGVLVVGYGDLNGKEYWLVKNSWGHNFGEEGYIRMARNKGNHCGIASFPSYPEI

Series [17] concerns the target T1, cathepsin S. Briefly: Inhibition of recombinant human cathepsin S expressed in Escherichia coli at 100 uM using Z-VVR-AMC as substrate preincubated for 10 mins followed by substrate addition and measured after 15 mins by microplate reader based assay relative to control. The settings on record: probe Z-VVR-AMC, in the assay text read “preincubated for 5 mins” for “preincubated for 10 mins”, time 20 min. The method in brief:
as §4

In series [18] the target is T2, cathepsin B (Rattus norvegicus, UniProt P00787). The series can be described thus: Inhibition of rat cathepsin B at 100 uM using Z-FR-AMC as substrate measured after 15 mins without preincubation by microplate reader based assay relative to control. The conditions noted are these: probe Z-FR-AMC. Summed up: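 Rat cathepsin B (20 nM) at 25°C in 100 mM sodium phosphate, 100 mM NaCl, 1 mM EDTA, 1 mM DTT, 0.01% CHAPS. Compound pre-incubated 0 or 5 min with enzyme; Z-FR-AMC 50 µM, ex 380/em 440 nm, monitored 15 min. Inhibition is versus 2% DMSO, with 1 µM E64 control. Two independent experiments in triplicate.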
T2 sequence (P00787 whole entry): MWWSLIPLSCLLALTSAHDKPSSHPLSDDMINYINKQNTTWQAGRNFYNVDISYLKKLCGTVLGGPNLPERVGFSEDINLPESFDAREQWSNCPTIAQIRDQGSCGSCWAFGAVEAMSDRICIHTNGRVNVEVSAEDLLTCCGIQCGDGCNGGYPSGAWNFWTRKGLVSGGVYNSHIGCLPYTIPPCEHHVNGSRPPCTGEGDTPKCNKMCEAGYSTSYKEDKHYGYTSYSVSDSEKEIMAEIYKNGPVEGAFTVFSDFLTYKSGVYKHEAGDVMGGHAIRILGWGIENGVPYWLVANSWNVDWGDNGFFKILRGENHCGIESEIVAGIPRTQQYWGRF

The subject of series [19] is Trypanosoma brucei rhodesiense. Briefly: Trypanocidal activity against Trypanosoma brucei rhodesiense STI B900 assessed as reduction in parasite viability. In kind it is functional, organism-based.
Series [20] deals with T2, cathepsin B. Briefly: Inhibition of rat cathepsin B at 100 uM using Z-FR-AMC as substrate preincubated for 5 mins followed by substrate addition and measured after 15 mins by microplate reader based assay relative to control. The conditions noted are these: probe Z-FR-AMC.

Chain of Cruzipain (P25779 whole entry): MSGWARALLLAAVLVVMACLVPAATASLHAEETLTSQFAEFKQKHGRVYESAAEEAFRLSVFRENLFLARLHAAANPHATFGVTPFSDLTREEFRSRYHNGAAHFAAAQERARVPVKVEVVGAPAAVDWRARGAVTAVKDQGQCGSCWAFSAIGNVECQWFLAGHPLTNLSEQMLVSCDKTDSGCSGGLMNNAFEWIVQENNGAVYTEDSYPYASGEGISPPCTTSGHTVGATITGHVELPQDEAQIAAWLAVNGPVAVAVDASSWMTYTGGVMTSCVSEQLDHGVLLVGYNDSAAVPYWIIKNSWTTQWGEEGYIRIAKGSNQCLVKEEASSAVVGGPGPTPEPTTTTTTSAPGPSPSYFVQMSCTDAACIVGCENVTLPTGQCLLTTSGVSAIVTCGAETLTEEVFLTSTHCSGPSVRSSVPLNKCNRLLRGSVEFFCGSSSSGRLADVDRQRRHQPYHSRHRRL

For `Cn1c(=O)n(C)c2cc(CNCCNc3ccnc4cc(Cl)ccc34)ccc21`, the inhibition in series [1] was 64.9%; in series [2], 79.7%; in series [3], 47.7%; in series [4], 81.4%; in series [5], 13%; in [6] it was 18%. The inhibition in series [7] amounted to 10%; in series [8] it was 12%; in series [9], 75%; in series [10] it was 71%; in [12] it was 56.4%; in series [13], 74.8%. Besides, the values for the inhibition in series [14] and in series [15] were 64.5% and 62.1%, respectively. Besides, the IC50 amounted to 145 µM in series [11] and 0.4 µM in series [19]. Also, the inhibition at 0.25 h, 100 µM in [16] came to 4.7%; in series [17], 8.4%; in [18] it was 9.9%; in [20], 11.7%.
Turning to `Cl.Cl.Clc1cc(Br)ccc1-c1ccc(CNCC2CCNCC2)o1`, the inhibition in [1] is 29.1%; in series [2] it was 56.7%; in [3], 31.3%; in series [4], 49.6%; in series [5], 25%; in series [6], 15%. The inhibition in series [7] worked out at 10%; in series [8], 2%; in series [9], 78%; in series [10], 75%; in series [12], 76.7%; in series [13], 67.1%. Moreover, the values for the inhibition in series [14] and in series [15] were 96.8% and 86.2%, respectively. Moreover, the figures for the IC50 in series [11] and in series [19] were 26 µM and 0.1 µM, respectively. The inhibition at 0.25 h, 100 µM amounted to 27.1% in series [16], 29.8% in series [17], 1.3% in [18] and 3.2% in series [20].
